STAT3 inh-1: inhibitors of IL-6 induced STAT3 signaling. inhibition, % at 5.5 µM. 190,000 compounds, 0.89% hits. U3A cells, IL-6 STAT3-luciferase reporter, luminescence; host cell line lacks STAT1;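 active = inhibition above the mean inhibition across all screened compounds plus 3 SD, cut at about 44% in these data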;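 note: 0% = DMSO only wells and 100% = 100 µM nifuroxazide control wells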
NF-kB expr up: NF-kB expression increase, human neuronal cells; NF-kB reporter expression; hits give high values; fold change at 12.5 µM; 190,000 compounds, 1.6% hits; AID 1239; in the data active = fold change above about 3.3
STAT1 activator: activators of IFN-gamma induced STAT1 signaling; 200,000 compounds, 2.6% hits; NIH 3T3 STAT1-luciferase reporter, luminescence; 100% = IFN-gamma alone, no compound; activation (% of control), % at 5.5 µM; AID 932;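 active = activation above the screen-wide mean activation plus 3 SD, cut at about 130% in these data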;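 note: raw ratio to IFN-gamma control signal so 100% means no change and 0% no light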
APP 5'UTR act: activates APP 5'UTR luciferase reporter. SH-SY5Y APP 5'UTR luciferase reporter, luminescence; zero percent = DMSO vehicle wells. activation, % at 2 µM. 190,000 compounds, 1% hits. AID 1276;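 active = activation above a set limit, based on mean plus 3 SD of controls, cut at about 140% in these data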
STAT1 inh: inhibitors of IFN-gamma induced STAT1 signaling; NIH 3T3 STAT1-luciferase reporter, luminescence; inhibition, % at 5.5 µM; 200,000 compounds, 0.35% hits; AID 920;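 active = inhibition above a set limit, the mean inhibition across all tested compounds plus 3 SD, cut at about 34% in these data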;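 note: 0% = IFN-gamma with DMSO and 100% = IFN-gamma with 300 µM nifuroxazide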
STAT3 activator: STAT3 signaling activation; activation (% of control), % at 5.6 µM; U3A cells, IL-6 STAT3-luciferase reporter, luminescence; 100% = signal with IL-6 EC80 alone; 190,000 compounds, 0.91% hits;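 active = activation above the screen-wide mean of compound activation plus 3 SD, cut at about 130% in these data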;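 note: 0% = background luminescence of wells with medium and substrate only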
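Assay system – human STAT1-deficient U3A cells with stable STAT3-luciferase reporter · Also added – IL-6 (33 ng/mL) · Schedule – compound 1 h, then IL-6 6 h at 37 °C · Technique – reporter luminescence signal · Evaluation – % activation versus median of IL-6-stimulated wells · Benchmarks – IL-6-only wells as 100% reference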
STAT3 inh-2: STAT3 inhibition, confirmation assay | shares compounds with STAT3 inh-1 | U3A cells, IL-6 STAT3 luciferase reporter, luminescence; cell line lacks STAT1 | inhibition, % at 5.7 µM | 1,200 compounds, 45% hits | AID 1265;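 active = inhibition above the hit cutoff computed for the primary STAT3 screen, cut at about 44% in these data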;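 note: 0% = IL-6 plus DMSO and 100% = IL-6 plus nifuroxazide control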
NFkB inh STAT3ct: inhibits NF-kappaB, counter-screen to STAT3 inhibitors; HEK293T NF-kB luciferase reporter, TNF-alpha induced; shares compounds with STAT3 inh-1; 1,200 compounds, 36% hits; inhibition, % at 5.7 µM;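 active = inhibition above the mean of solvent-only control wells plus 3 SD, cutoff set per campaign, cut at about 13% in these data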;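 note: 0% = TNF-alpha with DMSO and 100% = TNF-alpha with MG high control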
STAT1 inh STAT3c: inhibits STAT1, counter-screen to STAT3 inhibitors. shares compounds with STAT3 inh-1. 1,200 compounds, 27% hits. inhibition, % at 5.7 µM. NIH 3T3 STAT1-luciferase reporter, IFN-gamma induced, luminescence;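 active = inhibition above the mean plus 3 SD of solvent-only control wells, limit set per screening run, cut at about 16% in these data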;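 note: 0% = DMSO with IFN-gamma and 100% = nifuroxazide control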
Active calls of the source: *; · = not tested or not shown. This is a sample that favours compounds with a hit; in the whole collection about 5.1% have one here.

SMILES	STAT3 inh-1	NF-kB expr up	STAT1 activator	APP 5'UTR act	STAT1 inh	STAT3 activator	STAT3 inh-2	NFkB inh STAT3ct	STAT1 inh STAT3c
CCN(c1ccccc1)S(=O)(=O)c1cc([N+](=O)[O-])ccc1N	1.1	0.93	93.9	0.5	6.1	104.1	·	·	·
COc1cccc(-c2nc3ccccc3s2)c1O	43.9*	6.44*	122.7	212.0*	-26.9	64.7	-4.2	-11.1	-43.1
COc1ccc2c(c1)oc(=O)c1c3ccccc3[nH]c21	59.9*	1.04	128.0	73.4	-31.9	53.0	62.2*	-10.1	-53.1
Cc1ccc(/C=C/C(=O)NC2=NCCS2)cc1	70.6*	5.6*	147.1*	180.2*	-51.7	40.1	34.8	-9.2	-121.9
Cc1ccc(COC(=O)c2nn(C)c(=O)c3ccccc23)cc1	52.0*	0.86	81.1	4.5	20.0	60.2	46.6*	17.3*	20.7*
O=C(CSc1nnc2ccc(-c3ccccc3)nn12)NCC1CCCO1 (centres undefined)	4.7	1.03	100.7	6.0	-3.8	100.1	·	·	·
COc1ccc(S(=O)(=O)N2CCCCC2)cc1NC(=O)c1cc(C)on1	24.2	1.47	89.4	0.7	10.1	84.5	·	·	·
Nc1ccc(NC(=O)NC2CCCCC2)cc1	11.7	1.38	114.6	4.0	-15.6	94.7	·	·	·
Cc1cccc(-c2cc3c(N=O)c4ccccc4c-3n[nH]2)c1	50.4*	3.75*	105.6	142.4*	-6.1	61.6	-5.7	-19.0	-26.3
Nc1c(C(=O)Nc2ccccc2F)sc2nc(-c3ccco3)ccc12	20.9	0.56	121.0	140.5*	-22.8	85.1	·	·	·
COc1ccc(-c2nn(-c3ccccc3)cc2/C=C/C(=O)N2CCN(c3ccccn3)CC2)cc1	6.6	1.14	109.8	1.9	-11.8	95.8	·	·	·
CCOc1cccc(/C=N/NC(=S)Nc2ccccc2[N+](=O)[O-])c1O	69.1*	0.48	85.4	81.6	14.7	42.7	24.4	-8.0	-32.5
O=C(/C=C/Nc1ccccc1)c1ccccc1	67.3*	9.06*	69.5	172.1*	33.1	46.0	35.6	-4.7	-56.6
Cc1ccc(-n2nnnc2SCn2nnc3ccccc3c2=O)c(C)c1	52.9*	0.87	80.8	21.4	20.9	58.3	52.6*	4.8	15.1
Cc1ccc(-c2cc(C(=O)NCCCN3CCOCC3)no2)cc1	55.8*	0.74	89.0	-11.7	11.9	56.7	7.8	-14.8	-13.8
CC(=O)Nc1sc2c(c1C(N)=O)CCC2	7.0	0.82	94.3	-9.6	1.3	95.3	·	·	·
Cc1cccc(C2c3[nH]c4ccccc4c3CCN2C(=O)c2cc(C(C)C)nc(N)n2)n1 (centres undefined)	-27.5	0.89	98.0	13.0	2.0	129.9	·	·	·
CSc1ccc(C#N)cc1NC(=O)c1ccccc1C	8.1	1.27	101.1	10.5	-2.6	99.8	·	·	·
Cc1ccc(OCc2cn3cccnc3n2)cc1	2.9	2.22	127.9	47.6	-31.3	95.6	·	·	·
COc1ccc(-[n+]2c(C)cc(/C=C3\Sc4ccccc4N3C)cc2C)cc1	84.7*	5.4*	74.3	-82.9	27.8	28.1	85.0*	55.7*	1.6
CCCCN1C(C)=CC(=C2C(=O)c3ccccc3C2=O)C=C1C	70.8*	3.17	82.2	180.5*	18.4	43.2	16.4	-25.7	-131.9
Cn1nc(N)nc1N1CCN(c2ccc(F)cc2)CC1	7.2	1.2	95.4	24.6	5.4	95.8	·	·	·
O=C(OCCN1C(=O)c2cccc3c(N4CCOCC4)ccc(c23)C1=O)c1ccccc1Cl	44.4*	0.34	91.1	-14.6	10.0	63.4	47.0*	16.3*	11.7
Cc1cc(C(=O)CSc2nc3ccccc3c(=O)n2C)c(C)n1Cc1ccc2c(c1)OCO2	58.4*	0.89	81.4	-6.2	20.5	54.8	75.6*	28.0*	24.7*
O=C(CSc1cnc2ccccc2n1)c1ccc(F)cc1	58.1*	4.11*	115.1	188.9*	-17.1	52.1	-2.7	-37.1	-69.6
SMILES	STAT3 inh-1	NF-kB expr up	STAT1 activator	APP 5'UTR act	STAT1 inh	STAT3 activator	STAT3 inh-2	NFkB inh STAT3ct	STAT1 inh STAT3c
Cc1ccc(N2C(=O)c3ccccc3C2O)nc1 (centres undefined)	73.6*	1.3	99.3	113.4	1.6	40.0	43.8*	8.1	-20.8
O=Nc1c2cc(-c3ccccc3)[nH]nc-2c2ccccc12	98.5*	4.75*	105.4	100.9	-6.0	23.4	48.2*	30.0*	-16.7
COc1cccc2c1OC[C@@H](CO)[C@H]2N(C)C(=O)Nc1ccc(Cl)cc1Cl	44.0*	0.71	89.0	·	12.2	68.3	30.9	3.1	17.2*
O=C(c1nc2ccccn2c1CNCCOc1cccnc1)N1CCOCC1	9.1	1.55	97.7	-2.5	0.9	95.8	·	·	·
CN(C)c1ccc(C=Nc2ccccc2C(N)=O)cc1	45.4*	3.73*	134.7*	165.9*	-38.1	63.1	31.1	8.6	-44.5
O=c1c2ccccc2nc(N/N=C/c2c(O)ccc3ccccc23)n1O	46.5*	2.62	93.0	-57.1	7.6	61.5	-9.0	21.4*	-1.8
CCC(C(=O)Nc1cccc(C(=O)O)c1C)c1ccccc1 (centres undefined)	4.3	1.42	107.5	-12.7	-8.0	104.6	·	·	·
CCOC(=O)Cc1csc(N/N=C/c2ccc(C(F)(F)F)cc2)n1	60.0*	1.12	77.0	-31.1	25.5	56.9	22.3	13.3*	-46.6
C/C(=N\NC(=O)c1c(Cl)cnn1C)c1ccc(NC(=O)c2ccncc2)cc1	13.1	0.74	104.3	7.8	-4.8	87.4	·	·	·
COc1cccc(-n2ccnc2SCC(=O)Nc2cc(C)on2)c1	7.2	0.85	92.1	19.6	6.5	99.8	·	·	·
CCCCN(CCCC)CCNC(=O)Cc1nc2c(c(=O)[nH]c(=O)n2C)n1C	3.3	1.08	102.4	-0.5	0.5	100.4	·	·	·
CCOc1ccc(-n2c(-c3ccccc3)c[n+]3c2CCCCC3)cc1	74.5*	0.52	73.8	11.9	28.8	37.1	76.4*	2.5	24.5*
COCCN1Cc2cccc(C(=O)NCc3cccs3)c2C1=O	9.5	1.19	91.1	9.4	8.9	101.8	·	·	·
Cc1cc(C(=O)CN2C(=O)NC3(CCCCC3)C2=O)c(C)n1Cc1ccc2c(c1)OCO2	-4.6	1.55	119.7	15.8	-21.5	105.7	·	·	·
